How the values were obtained:
[1] = Biodistribution in L-Atrium of 9L-glioma bearing rat at 1 to 3 mCi, iv after 5 mins; format: ADME, organism-based; conditions: in vivo
Procedure, shortened: (§1)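 9L-glioma rats (200–300 g) given 1–3 mCi of [¹¹C]- or [¹⁸F]-labelled tracer iv by tail vein while consciously restrained. At 5 or 20 min they were decapitated under halothane anaesthesia. Tissues were excised and weighed, and decay-corrected radioactivity was counted by gamma counter. Values are %ID/g, averaged over three rats per time point.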

[2] = Biodistribution in urine of 9L-glioma bearing rat at 1 to 3 mCi, iv after 5 mins; format: ADME, organism-based; conditions: in vivo
Procedure, shortened: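 In 9L-glioma rats injected iv (tail vein, conscious restraint) with 1–3 mCi of radiotracer, urine was drawn by syringe from the bladder at 5 or 20 min. Animals were killed by decapitation under halothane. Decay-corrected radioactivity was gamma-counted and expressed as percent of injected dose (%ID), averaged over three rats.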

[3] = system: Kidney; assay: Biodistribution in kidney of 9L-glioma bearing rat at 1 to 3 mCi, iv after 5 mins; format: ADME, organism-based; conditions: in vivo; procedure, shortened: as §1
[4] = system: Liver; assay: Biodistribution in liver of 9L-glioma bearing rat at 1 to 3 mCi, iv after 5 mins; format: ADME, organism-based; conditions: in vivo; procedure, shortened: as §1
[5] = system: Lung; assay: Biodistribution in lung of 9L-glioma bearing rat at 1 to 3 mCi, iv after 5 mins; format: ADME, organism-based; conditions: in vivo; procedure, shortened: as §1
[6] = system: Brain; assay: Biodistribution in brain of 9L-glioma bearing rat at 1 to 3 mCi, iv after 5 mins; format: ADME, organism-based; conditions: in vivo; procedure, shortened: as §1
[7] = system: Blood; assay: Biodistribution in blood of 9L-glioma bearing rat at 1 to 3 mCi, iv after 5 mins; format: ADME, organism-based; conditions: in vivo; procedure, shortened: as §1
[8] = system: Plasma; assay: Biodistribution in plasma of 9L-glioma bearing rat at 1 to 3 mCi, iv after 5 mins; format: ADME, organism-based; conditions: in vivo; procedure, shortened: as §1
[9] = Biodistribution in R-Atrium of 9L-glioma bearing rat at 1 to 3 mCi, iv after 5 mins; format: ADME, organism-based, Right cardiac atrium; conditions: in vivo; procedure, shortened: as §1
[10] = system: Septum; assay: Biodistribution in septum of 9L-glioma bearing rat at 1 to 3mCi, iv after 5 mins; format: ADME, organism-based; conditions: in vivo; procedure, shortened: as §1
[11] = Biodistribution in L-ventricle of 9L-glioma bearing rat at 1 to 3mCi, iv after 5 mins; format: ADME, organism-based, Heart left ventricle; conditions: in vivo; procedure, shortened: as §1
[12] = Biodistribution in R-ventricle of 9L-glioma bearing rat at 1 to 3 mCi, iv after 5 mins; format: ADME, organism-based, Heart right ventricle; conditions: in vivo; procedure, shortened: as §1
[13] = Biodistribution in A-V-node of 9L-glioma bearing rat at 1 to 3 mCi, iv after 5 mins; format: ADME, organism-based; conditions: in vivo; procedure, shortened: as §1
[14] = system: Solar plexus; assay: Biodistribution in solar plexus of 9L-glioma bearing rat at 1 to 3 mCi, iv after 5 mins; format: ADME, organism-based; conditions: in vivo; procedure, shortened: as §1
[15] = Biodistribution in skeletal muscle of 9L-glioma bearing rat at 1 to 3 mCi, iv after 5 mins; format: ADME, organism-based, Muscle tissue; conditions: in vivo; procedure, shortened: as §1
[16] = system: 9L; assay: Biodistribution in tumor of 9L-glioma bearing rat at 1 to 3 mCi, iv after 5 mins; format: ADME, organism-based; conditions: in vivo; procedure, shortened: as §1
[17] = system: Blood; assay: Biodistribution in blood of 9L-glioma bearing rat at 1 to 3 mCi, iv after 30 mins; format: ADME, organism-based; conditions: in vivo, 0.5 h
Procedure, shortened: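 Blood was weighed and gamma-counted with decay correction, and results are expressed as %ID/g. Total blood activity assumed a blood mass of 7% of body mass. n = 3, mean.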

[18] = system: Plasma; assay: Biodistribution in plasma of 9L-glioma bearing rat at 1 to 3 mCi, iv after 30 mins; format: ADME, organism-based; conditions: in vivo, 0.5 h
Procedure, shortened: (§2)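 At 30 min they were decapitated under halothane anaesthesia. Tissues were excised, weighed and gamma-counted with decay correction. Values are %ID/g, averaged over three rats.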

[19] = system: Brain; assay: Biodistribution in brain of 9L-glioma bearing rat at 1 to 3 mCi, iv after 30 mins; format: ADME, organism-based; conditions: in vivo, 0.5 h; procedure, shortened: as §2
[20] = system: Lung; assay: Biodistribution in lung of 9L-glioma bearing rat at 1 to 3 mCi, iv after 30 mins; format: ADME, organism-based; conditions: in vivo, 0.5 h; procedure, shortened: as §2
[21] = system: Liver; assay: Biodistribution in liver of 9L-glioma bearing rat at 1 to 3 mCi, iv after 30 mins; format: ADME, organism-based; conditions: in vivo, 0.5 h; procedure, shortened: as §2
[22] = system: Kidney; assay: Biodistribution in kidney of 9L-glioma bearing rat at 1 to 3 mCi, iv after 30 mins; format: ADME, organism-based; conditions: in vivo, 0.5 h; procedure, shortened: as §2
[23] = Biodistribution in urine of 9L-glioma bearing rat at 1 to 3 mCi, iv after 30 mins; format: ADME, organism-based; conditions: in vivo, 0.5 h
Procedure, shortened: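 At 30 min, urine was drawn from the bladder by syringe after decapitation under halothane. Radioactivity was gamma-counted with decay correction and expressed as % of injected dose. Mean of three rats.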

[24] = Biodistribution in L-Atrium of 9L-glioma bearing rat at 1 to 3 mCi, iv after 30 mins; format: ADME, organism-based, Left cardiac atrium; conditions: in vivo, 0.5 h; procedure, shortened: as §2
[25] = Biodistribution in R-Atrium of 9L-glioma bearing rat at 1 to 3 mCi, iv after 30 mins; format: ADME, organism-based, Right cardiac atrium; conditions: in vivo, 0.5 h; procedure, shortened: as §2
[26] = system: Septum; assay: Biodistribution in septum of 9L-glioma bearing rat at 1 to 3 mCi, iv after 30 mins; format: ADME, organism-based; conditions: in vivo, 0.5 h; procedure, shortened: as §2
[27] = Biodistribution in L-ventricle of 9L-glioma bearing rat at 1 to 3 mCi, iv after 30 mins; format: ADME, organism-based, Heart left ventricle; conditions: in vivo, 0.5 h; procedure, shortened: as §2
[28] = Biodistribution in R-ventricle of 9L-glioma bearing rat at 1 to 3 mCi, iv after 30 mins; format: ADME, organism-based, Heart right ventricle; conditions: in vivo, 0.5 h; procedure, shortened: as §2
[29] = Biodistribution in A-V-node of 9L-glioma bearing rat at 1 to 3 mCi, iv after 30 mins; format: ADME, organism-based; conditions: in vivo, 0.5 h; procedure, shortened: as §2
[30] = system: Solar plexus; assay: Biodistribution in solar plexus of 9L-glioma bearing rat at 1 to 3 mCi, iv after 30 mins; format: ADME, organism-based; conditions: in vivo, 0.5 h; procedure, shortened: as §2
[31] = Biodistribution in skeletal muscle of 9L-glioma bearing rat at 1 to 3 mCi, iv after 30 mins; format: ADME, organism-based, Muscle tissue; conditions: in vivo, 0.5 h; procedure, shortened: as §2
[32] = system: 9L; assay: Biodistribution in tumor of 9L-glioma bearing rat at 1 to 3 mCi, iv after 30 mins; format: ADME, organism-based; conditions: in vivo, 0.5 h; procedure, shortened: as §2
[33] = Ratio of biodistribution in tumor to blood of 9L-glioma bearing rat at 1 to 3 mCi, iv after 30 mins; format: ADME, organism-based; conditions: tumour, 0.5 h
[34] = Ratio of biodistribution in tumor to muscle of 9L-glioma bearing rat at 1 to 3 mCi, iv after 30 mins; format: ADME, organism-based; conditions: in vivo, 0.5 h

With `C[N+]1(C)CCOC(O)(c2ccc(-c3ccc(C4(O)C[N+](C)(C[18F])CCO4)cc3)cc2)C1.O=S(=O)([O-])C(F)(F)F.[I-]` (centres undefined) the Drug uptake [1] was 0.824 % ID/g, the Drug uptake [2] was 10.2 % dose and the Drug uptake [3] was 8.676 % ID/g. It also gave a Drug uptake [4] of 1.228 % ID/g, a Drug uptake [5] of 0.944 % ID/g and a Drug uptake [6] of 0.042 % ID/g. For the same compound, the Drug uptake [7] was 1.467 % ID/g, the Drug uptake [8] was 3.732 % ID/g and the Drug uptake [9] was 2.023 % ID/g. It also gave a Drug uptake [10] of 0.53 % ID/g, a Drug uptake [11] of 0.438 % ID/g and a Drug uptake [12] of 0.734 % ID/g. For the same compound, the Drug uptake [13] was 5.607 % ID/g, the Drug uptake [14] was 1.186 % ID/g and the Drug uptake [15] was 0.194 % ID/g. The Drug uptake [16] was 0.952 % ID/g, the Drug uptake [17] was 0.378 % ID/g and the Drug uptake [18] was 1.272 % ID/g. It also gave a Drug uptake [19] of 0.03 % ID/g, a Drug uptake [20] of 0.533 % ID/g and a Drug uptake [21] of 1.536 % ID/g. It also gave a Drug uptake [22] of 5.935 % ID/g, a Drug uptake [23] of 27.6 % dose and a Drug uptake [24] of 0.767 % ID/g. For the same compound, the Drug uptake [25] was 0.999 % ID/g, the Drug uptake [26] was 0.262 % ID/g and the Drug uptake [27] was 0.253 % ID/g. For the same compound, the Drug uptake [28] was 0.243 % ID/g, the Drug uptake [29] was 0.6 % ID/g and the Drug uptake [30] was 1.009 % ID/g. The Drug uptake [31] was 0.123 % ID/g, the Drug uptake [32] was 0.359 % ID/g and the Ratio [33] was 0.978. The Ratio [34] was 3.024.

From ChEMBL document CHEMBL1144620, “Synthesis and biodistribution of new radiolabeled high-affinity choline transporter inhibitors [11C]hemicholinium-3 and [18F]hemicholinium-3” (Bioorg Med Chem Lett, 2007)
